Sampled rows, rich in hits. Any-hit rate of the full collection: about 1.7%.
SUMO1-SIM PPI – SUMO1-SIM interaction modulation; P63165; SUMO1 binding to a labelled peptide, TR-FRET, 1 h; inhibition, % at 20 µM; 0.33% of 360,000 active; in the data active = inhibition above about 37%
Target sequence (P63165 whole entry, looked up): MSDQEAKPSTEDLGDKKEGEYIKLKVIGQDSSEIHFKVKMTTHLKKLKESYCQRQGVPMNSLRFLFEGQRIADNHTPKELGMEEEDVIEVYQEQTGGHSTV
STEP inh – blocks human striatal-enriched tyrosine phosphatase. AID 588621. recombinant STEP, OMFP fluorogenic substrate, fluorescence. 0.25% of 360,000 active. inhibition, % at 20 µM. P54829;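 active = inhibition at 20 µM, scaled per plate between control wells, above about 37%, limit read from the data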
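medium = Bis-Tris buffer pH 6.0, 2.5 mM DTT, 0.005% Tween 20 | test system = STEP (striatal-enriched tyrosine phosphatase) enzyme, cell-free | measure = normalized % inhibition | compound dosing = 20 µM, 1% DMSO | also added = 25 µM OMFP | schedule = reaction 20 min, ambient temperature | measured by = fluorescence read at 480 nm ex / 540 nm em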
Scp-1 inhibitor – Scp-1 (human) phosphatase inhibition; Q9GZU7; Recombinant Scp1, phosphopeptide, malachite green phosphate absorbance; inhibition, % at 20 µM; 0.88% of 340,000 active; AID 493091;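 active = inhibition above about 50% at 20 µM, limit read from the data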
Target sequence (Q9GZU7 76-261 limits assumed): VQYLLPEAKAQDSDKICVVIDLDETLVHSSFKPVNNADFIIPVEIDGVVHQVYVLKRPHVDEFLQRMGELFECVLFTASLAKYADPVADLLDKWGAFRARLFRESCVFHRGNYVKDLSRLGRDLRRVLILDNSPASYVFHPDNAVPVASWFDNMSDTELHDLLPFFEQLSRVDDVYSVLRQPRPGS
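System: SCP-1 catalytic domain; Reagent: Phospho 17-mer peptide substrate; Doses: one concentration, 20 µM, with 1.0% DMSO; Incubation: 45 min room-temperature reaction, 5 min colour, 30 min stabiliser; Signal: Phosphate-binding colour reagent, absorbance read at 630 nm.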
DNMT1 inh – blocks human DNA methyltransferase DNMT1 | P26358 | DNMT1 molecular beacon, Hinp1I cleavage, fluorescence | inhibition (reported as % activation of signal), % at 10 µM | 0.83% of 360,000 active | AID 588458; in the data active = inhibition above about 50%
LMPTP block – blocks human LMPTP phosphatase | P24666 | recombinant LMPTP-A, OMFP fluorogenic substrate, fluorescence intensity | inhibition, % at 20 µM | 0.22% of 360,000 active;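 active = compounds that cut the enzyme signal by at least half of the control window in the single-dose screen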
Target sequence (P24666 whole entry, looked up): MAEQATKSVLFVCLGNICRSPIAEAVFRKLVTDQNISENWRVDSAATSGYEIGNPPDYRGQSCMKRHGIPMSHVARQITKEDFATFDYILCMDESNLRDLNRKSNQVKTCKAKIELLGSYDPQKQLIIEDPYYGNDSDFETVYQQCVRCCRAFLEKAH
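Test system – LMPTP-A phosphatase enzyme · Quantity – 0.625 nM LMPTP-A final · Reagent – OMFP substrate, 400 µM final · Dosing – one test concentration per compound, 20 µM, with 3% DMSO overall · Timing – 50 min enzyme reaction at room temperature, protected from light · Detection – fluorescence intensity · Controls – substrate-only low control, DMSO enzyme-plus-substrate high control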
Scp1 confirm – Scp-1 (human) inhibition, single-dose confirmed; shares compounds with Scp-1 inhibitor; recombinant SCP-1 catalytic domain, phosphate release, malachite green absorbance; inhibition, % at 20 µM; 61% of 2,500 active; AID 540281
MG interference – counter-screen for Scp-1 inhibitors: colorimetric interference; shares compounds with Scp-1 inhibitor; Colorimetric interference counterscreen, malachite green absorbance 630 nm; apparent inhibition (interference), % at 20 µM; 2,500 tested, under 10 active; AID 540313;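 also: compounds added after enzyme reaction finished so only phosphate colour detection is probed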
Scp-1 Tm shift – Scp-1 (human) binding by thermal shift | shares compounds with Scp-1 inhibitor | Recombinant SCP1, Sypro Orange thermal shift Tm | thermal shift relative to vanadate control, % at 40 µM | 25% of 1,500 active;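 active = substances whose mean melting-temperature shift, as a percentage of the reference inhibitor's shift, reaches about 5.3%, limit read from the data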
Of the large screens only hits and unclear results are named; the others gave an inactive call (follow-up assays come after a bar, where shown).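 The calls were made as follows, unless noted: active = inhibition of at least 30% at 20 µM; inactive = the rest.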

CC(=O)Nc1ccc2c(c1)C(C)(C)C(C)N2C (centres undefined)	Scp-1 inhibitor 82 (no result: SUMO1-SIM PPI, STEP inh, DNMT1 inh, LMPTP block) | Scp1 confirm inactive | MG interference inactive
Cc1ccc(NC(=O)N2CCC(NC(=O)c3cccc(C)c3)CC2)cc1	Scp-1 inhibitor 103.0 | Scp1 confirm 54.7 | MG interference inactive | Scp-1 Tm shift inactive
CN1CCN(S(=O)(=O)c2cccc(C(=O)N(C)CC(=O)Nc3ccc(F)c(F)c3F)c2)CC1	Scp-1 inhibitor 94.7 | Scp1 confirm inactive | MG interference inactive
CSCCC(NS(=O)(=O)c1ccc(Cl)cc1)C(=O)OCc1cccc(Cl)c1 (centres undefined)	Scp-1 inhibitor 51.3 | Scp1 confirm inactive | MG interference inactive
O=C1NC(=Nc2ccccc2)S/C1=C\c1cccnc1	Scp-1 inhibitor 67 | Scp1 confirm inactive | MG interference inactive
COc1ccc(Cl)cc1C(=O)OCC(=O)NCCNC(=O)COC(=O)c1cc(Cl)ccc1OC	none
N#Cc1c(N)nc2c(c1N)CC(CO)O2 (centres undefined)	Scp-1 inhibitor 56 | Scp1 confirm inactive | MG interference inactive
CCN(CC(=O)Nc1c(F)cccc1F)C(=O)CCc1nc2cc(S(=O)(=O)N3CCOCC3)ccc2n1C	none
NS(=O)(=O)c1ccc(CCNS(=O)(=O)c2ccccc2)cc1	none
COc1ccc(-c2noc(CN3CCN(c4ccccc4)CC3)n2)cc1	Scp-1 inhibitor 67.5 | Scp1 confirm inactive | MG interference inactive
COc1ccc(C(=O)O/N=C2\C(=O)N(C)c3ccccc32)cc1	Scp-1 inhibitor 52.3 | Scp1 confirm inactive | MG interference inactive
CC1(C(=O)NS(=O)(=O)c2cccc(Cl)c2)CCN1C(=O)C1CCCCC1 (centres undefined)	none (no result: Scp-1 inhibitor)
O=C(O)CCN1C(=O)/C(=C2\C(=O)N(Cc3ccc(F)cc3)c3ccccc32)SC1=S	STEP inh 93.0, Scp-1 inhibitor 88.2, LMPTP block 81.9 | Scp1 confirm 61.4 | MG interference inactive | Scp-1 Tm shift 8.8
O=C(CNS(=O)(=O)c1ccccc1)Nc1ccccc1Br	Scp-1 inhibitor 50.2 | Scp1 confirm inactive | MG interference inactive
O=C(COC(=O)/C=C/c1cccc(C(F)(F)F)c1)NCc1cccs1	none
CC(C)CC1NC(=O)c2cc3ccccc3cc2-n2c1nc1cc(Cl)ccc1c2=O (centres undefined)	none (no result: Scp-1 inhibitor)
CC(C)C[C@H]1CN(CCCC[C@@H]2CNC(=O)C(=O)N2CC2CCCCC2)C(=O)C(=O)N1CCC1CCCCC1	none (no result: STEP inh, Scp-1 inhibitor, DNMT1 inh)
CC(C)NC(=O)C1(C)CSCC(=O)N1C1CC1 (centres undefined)	none (no result: STEP inh, Scp-1 inhibitor, DNMT1 inh)
O=C(N/N=C/c1cn(-c2ccccc2)nc1-c1ccc2c(c1)OCCO2)c1ccncc1	Scp-1 inhibitor 75 | Scp1 confirm 57 | MG interference inactive | Scp-1 Tm shift inactive
C=CCn1c(O)c(N=NC(=O)CNC(=O)/C=C/c2ccc(OC)cc2)c2ccccc21	none
Cc1nn(C(C)C(=O)NC2C(=O)N3C(C(=O)O)=C(CSc4nnnn4C)CSC23)cc1Cl (centres undefined)	none
COCCNC(=O)C1(C)CCCN(Cc2ccc(OC)cc2)C1 (centres undefined)	none (no result: Scp-1 inhibitor)
CCCCn1c(=O)[nH]c2nc3cc(NC(C)=O)ccc3nc2c1=O	none
C=CCn1c(SCC(=O)NCCOC)nc2scc(-c3ccco3)c2c1=O	Scp-1 inhibitor 52.2 | Scp1 confirm inactive | MG interference inactive
NC(=O)CCC(NS(=O)(=O)c1ccc(Cl)cc1)C(=O)NCc1ccc(Cl)cc1 (centres undefined)	none | Scp1 confirm inactive | MG interference inactive
Cc1c(CCC(=O)O)c(=O)oc2cc(OCc3ccccc3Br)ccc12	Scp-1 inhibitor 83.1 | Scp1 confirm 76.4 | MG interference inactive | Scp-1 Tm shift inactive
COc1ccc(OC)c(NC(=O)CSc2ncnc3sc(C)cc23)c1	Scp-1 inhibitor 80 | Scp1 confirm 64 | MG interference inactive | Scp-1 Tm shift 12
COc1cccc(CNC(=O)CN(C)S(=O)(=O)c2ccc3c(c2)n(C)c(=O)c(=O)n3C)c1	none | Scp1 confirm inactive | MG interference inactive
COC(=O)c1ccc(Cn2c(O)c(N=NC(N)=S)c3ccccc32)o1	Scp-1 inhibitor 60 | Scp1 confirm inactive | MG interference inactive
CC(C)OC(=O)c1c(N)n(CCCN2CCOCC2)c2nc3ccccc3nc12	none
Cn1nccc1-c1coc2c(C(=O)NCc3ccccc3)cccc12	none (no result: Scp-1 inhibitor)
Cc1[nH]c2ccccc2c1C(=O)CNc1nccs1	Scp-1 inhibitor 96 | Scp1 confirm inactive | MG interference inactive
O=C(CNC(=O)c1sc2ccccc2c1Cl)NCc1ccc(F)cc1	none
Cc1cc([N+](=O)[O-])c2ccccc2c1NS(=O)(=O)c1ccccc1	none
NC(=O)c1cc(S(=O)(=O)NCc2ccc(Br)cc2)cs1	none | Scp1 confirm inactive | MG interference inactive
CC(C)OCCCN(C)C1CCN(S(=O)(=O)c2ccc(-c3ccc(=O)[nH]n3)s2)CC1	Scp-1 inhibitor 50.7 | Scp1 confirm inactive | MG interference inactive
OC(c1ccc(F)c(F)c1)c1nc(-c2ccc(Cl)cc2)cs1 (centres undefined)	none (no result: Scp-1 inhibitor)
O=C(O)c1ccc(CN2C(=O)c3cccc4c([N+](=O)[O-])ccc(c34)C2=O)cc1	none
CCOc1ccc2nc(NC3=NC(C)(C)C=C(C)N3)nc(C)c2c1	none
CCCCN(C(=O)c1ccccc1Br)C(c1ccc(OC)cc1)c1nc2ccccc2[nH]1 (centres undefined)	none (no result: Scp-1 inhibitor)
Cn1c(=O)c2c(ncn2CC(=O)N2CCN(S(=O)(=O)c3ccc(F)cc3)CC2)n(C)c1=O	none
O=C1NC(=Nc2ccccc2)S/C1=C\c1cccs1	Scp-1 inhibitor 97 | Scp1 confirm inactive | MG interference inactive
Nc1ccc2nc(SCC(=O)Nc3ccc(N4CCOCC4)c(Cl)c3)sc2c1	Scp-1 inhibitor 97 | Scp1 confirm inactive | MG interference inactive
Cc1cc2oc(C(=O)Nc3ccc(S(=O)(=O)Nc4nccs4)cc3)cc(=O)c2cc1Cl	Scp-1 inhibitor 52 | Scp1 confirm inactive | MG interference inactive
COCCN1C(=O)/C(=C2/C(=O)N(CC(=O)Nc3ccccc3Cl)c3ccccc32)SC1=S	none
